Measured values taken from ChEMBL document CHEMBL1144006, “Phenylalanine-containing hydroxamic acids as selective inhibitors of class IIb histone deacetylases (HDACs)” (Bioorg Med Chem, 2008).
Non-standard residues stand in square brackets, D forms with d. Residues, ends and D or L forms follow the SMILES beside them. *: point of attachment. Asu = N[C@@H](CCCCCC(=O)O)C(=O)O; Aib = CC(C)(N)C(=O)O; NHOH = ON*

How the values were obtained:
Histone deacetylase 1 [1] = target: T1, Histone deacetylase 1 (Rattus norvegicus, UniProt Q4QQW4); assay: Inhibition of HDAC1 in rat liver extract
T1 sequence (Q4QQW4 whole entry): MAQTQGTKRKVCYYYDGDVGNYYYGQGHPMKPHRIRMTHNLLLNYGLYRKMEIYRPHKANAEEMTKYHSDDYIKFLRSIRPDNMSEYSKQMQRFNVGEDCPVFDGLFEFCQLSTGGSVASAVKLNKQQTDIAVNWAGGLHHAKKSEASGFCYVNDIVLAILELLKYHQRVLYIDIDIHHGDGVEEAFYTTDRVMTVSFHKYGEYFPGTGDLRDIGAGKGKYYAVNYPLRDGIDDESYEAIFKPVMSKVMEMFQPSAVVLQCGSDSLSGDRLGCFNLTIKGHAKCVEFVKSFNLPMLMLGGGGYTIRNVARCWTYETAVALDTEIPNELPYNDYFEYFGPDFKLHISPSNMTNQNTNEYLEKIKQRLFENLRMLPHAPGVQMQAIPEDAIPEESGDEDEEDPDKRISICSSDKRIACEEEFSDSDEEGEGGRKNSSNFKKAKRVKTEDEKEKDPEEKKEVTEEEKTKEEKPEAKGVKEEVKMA

[2] = Inhibition of HDAC6 in rat liver extract
Histone deacetylase 1 [3] = target: Histone deacetylase 1 (Homo sapiens, UniProt Q13547); assay: Inhibition of FLAG-tagged HDAC1 expressed in human 293T cells; format: cell-based
Histone deacetylase 1 (Homo sapiens, UniProt Q13547), sequence (Q13547 whole entry): as the sequence (Q4QQW4 whole entry) above, with K8R, E399D, D424E, M481L counted along it
Procedure, shortened: (§1)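 FLAG-HDAC1 or FLAG-HDAC6 was immunoprecipitated with M2 agarose from lysates of overexpressing 293T cells, washed in enzyme buffer and diluted 1:10. Bead suspension, inhibitor and unselective fluorogenic substrate ZMAL were incubated at 37 C for 180 min. The reaction was stopped with TSA/borate pH 9.5/NDA and read at ex 330/em 390 nm. IC50 came from a dilution series against 0% and 100% (TSA) inhibition standards. Selectivity is the ratio of HDAC1 to HDAC6 IC50.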

[4] = target: T2, Protein deacetylase HDAC6 (Homo sapiens, UniProt Q9UBN7); assay: Inhibition of FLAG-tagged HDAC6 expressed in human 293T cells; format: cell-based
T2 sequence (Q9UBN7 whole entry): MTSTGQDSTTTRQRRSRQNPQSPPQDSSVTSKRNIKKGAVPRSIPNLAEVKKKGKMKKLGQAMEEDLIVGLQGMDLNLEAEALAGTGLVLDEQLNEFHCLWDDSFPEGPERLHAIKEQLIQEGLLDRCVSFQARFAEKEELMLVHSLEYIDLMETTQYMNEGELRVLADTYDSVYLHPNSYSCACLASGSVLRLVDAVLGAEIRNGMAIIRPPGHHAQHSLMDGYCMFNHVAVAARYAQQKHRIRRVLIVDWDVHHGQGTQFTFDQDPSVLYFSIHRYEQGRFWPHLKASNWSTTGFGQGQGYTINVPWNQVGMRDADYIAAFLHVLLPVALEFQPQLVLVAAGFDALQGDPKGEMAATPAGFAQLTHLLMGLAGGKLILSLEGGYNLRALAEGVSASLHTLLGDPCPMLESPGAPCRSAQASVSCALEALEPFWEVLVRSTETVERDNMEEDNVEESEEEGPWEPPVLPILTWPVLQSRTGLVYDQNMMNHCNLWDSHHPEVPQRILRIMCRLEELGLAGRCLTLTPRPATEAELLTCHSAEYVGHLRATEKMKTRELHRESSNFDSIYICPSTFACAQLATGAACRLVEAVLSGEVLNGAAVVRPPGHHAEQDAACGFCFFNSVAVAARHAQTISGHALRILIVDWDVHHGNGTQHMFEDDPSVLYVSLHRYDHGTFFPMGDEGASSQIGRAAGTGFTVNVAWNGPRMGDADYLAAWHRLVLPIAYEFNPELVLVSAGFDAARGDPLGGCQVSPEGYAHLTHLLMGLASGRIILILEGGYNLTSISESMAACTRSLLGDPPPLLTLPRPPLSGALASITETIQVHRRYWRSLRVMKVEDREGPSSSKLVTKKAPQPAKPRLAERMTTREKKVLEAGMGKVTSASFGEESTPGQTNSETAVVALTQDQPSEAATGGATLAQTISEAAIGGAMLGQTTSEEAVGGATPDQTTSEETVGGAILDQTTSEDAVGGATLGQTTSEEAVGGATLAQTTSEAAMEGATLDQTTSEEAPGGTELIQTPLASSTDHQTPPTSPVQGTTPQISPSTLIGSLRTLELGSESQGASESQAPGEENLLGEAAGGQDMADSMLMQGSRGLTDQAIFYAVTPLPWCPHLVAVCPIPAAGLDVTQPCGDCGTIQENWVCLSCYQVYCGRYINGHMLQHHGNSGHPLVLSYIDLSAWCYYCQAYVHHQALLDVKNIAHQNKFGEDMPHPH

Rattus norvegicus = organism: Rattus norvegicus; assay: Selectivity for rat liver HDAC6 over rat liver HDAC1
Homo sapiens = organism: Homo sapiens; assay: Selectivity for human FLAG-tagged HDAC6 over human FLAG-tagged HDAC1; procedure, shortened: as §1
MCF7 = assay: Cytotoxicity against human MCF7 cells after 48 hrs by One aqueous proliferation assay; format: functional, cell-based; conditions: MCF7, 48 h
Procedure, shortened: (§2)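 Cells seeded at 5000 per well, with compound or DMSO vehicle added 24 h after seeding. Incubated 48 h at 37 C, three replicates per concentration. Growth was read by MTS absorbance at 490 nm. GI50 is the concentration reducing cell number by 50% versus control.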

Histone deacetylase 1 [5] = target: T1, Histone deacetylase 1; assay: Inhibition of HDAC1 in rat liver extract by trypsin assay
Procedure, shortened: (§3)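 Same rat liver extract and the subtype-selective substrates (Z-(propionyl)Lys-AMC for HDAC1, Boc(Ac)Lys-(F3-AMC) for HDAC6), incubated with inhibitor at 37 C. After incubation the reaction was developed with trypsin instead of NDA. IC50 was taken from a dilution series against 0% and 100% (TSA) inhibition standards.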

[6] = Inhibition of HDAC6 in rat liver extract by trypsin assay; procedure, shortened: as §3
SQ20B = assay: Cytotoxicity against human SQ20B cells after 48 hrs by One aqueous proliferation assay; format: functional, cell-based; procedure, shortened: as §2
HeLa = assay: Cytotoxicity against human HeLa cells after 48 hrs by One aqueous proliferation assay; format: functional, cell-based; procedure, shortened: as §2
Jurkat = assay: Cytotoxicity against human Jurkat cells after 48 hrs by One aqueous proliferation assay; format: functional, cell-based; procedure, shortened: as §2
MCF-10A = assay: Cytotoxicity against human MCF10A cells after 48 hrs by One aqueous proliferation assay; format: functional, cell-based; procedure, shortened: as §2
PC-3 = assay: Cytotoxicity against human PC3 cells after 48 hrs by One aqueous proliferation assay; format: functional, cell-based; conditions: PC-3, 48 h; procedure, shortened: as §2

Row | Compound | IC50 (Histone deacetylase 1 [1]) | IC50 [2] | IC50 (Histone deacetylase 1 [3]) | IC50 [4] | Ratio IC50 (Rattus norvegicus) | Ratio IC50 (Homo sapiens) | IC50 (MCF7) | IC50 (Histone deacetylase 1 [5]) | IC50 [6] | IC50 (SQ20B) | IC50 (HeLa) | IC50 (Jurkat) | IC50 (MCF-10A) | IC50 (PC-3)
1 | COC(=O)[C@H](Cc1ccc(-c2ccc(-c3ccccc3)cc2)cc1)NC(=O)CCCCCCCC(=O)NO | 8.76 µM | 6.76 µM | 38.3 µM | 14.7 µM | 1.3 | 2.6 | 3.8 µM | – | – | – | – | – | – | –
2 | COC(=O)[C@H](Cc1ccc(Br)cc1)NC(=O)CCCCCCCC(=O)NO | 2.11 µM | 0.68 µM | 28.4 µM | 4.67 µM | 3.1 | 6.09 | 0.9 µM | – | – | – | – | – | – | –
3 | COC(=O)[C@H](Cc1ccc(-c2ccccc2)cc1)NC(=O)CCCCCCC(=O)NO | 0.44 µM | 0.58 µM | 1.22 µM | 1.05 µM | 0.76 | 1.16 | 5 µM | – | – | – | – | – | – | –
4 | CC1(C)NC(=O)[C@H](CCCCCC(=O)NO)NC(=O)[C@H]2CCCN2C(=O)[C@H](Cc2ccccc2)NC1=O (cyclo([Aib]F[dP][Asu](NHOH))) | 0.021 µM | 0.23 µM | 0.0004 µM | 0.04 µM | 0.09 | 0.01 | – | – | – | – | – | – | – | –
5 | COC(=O)[C@H](Cc1ccc(-c2ccc3ccccc3c2)cc1)NC(=O)CCCCCCC(=O)NO | 0.63 µM | 0.91 µM | 2.98 µM | 1.17 µM | 0.69 | 2.55 | 1.9 µM | – | – | – | – | – | – | –
6 | COC(=O)[C@H](Cc1ccc(-c2cccs2)cc1)NC(=O)CCCCCCCC(=O)NO | 2.55 µM | 0.84 µM | 16.8 µM | 4.09 µM | 3.04 | 4.1 | 4 µM | – | – | – | – | – | – | –
7 | COC(=O)[C@H](Cc1ccc(-c2ccc3ccccc3c2)cc1)NC(=O)CCCCCCCC(=O)NO | – | – | 10.5 µM | 2.85 µM | 1.38 | 3.7 | 4 µM | 5.19 µM | 3.76 µM | – | – | – | – | –
8 | COC(=O)[C@H](Cc1ccc(-c2ccoc2)cc1)NC(=O)CCCCCCCC(=O)NO | 3.03 µM | 0.68 µM | 10.3 µM | 1.05 µM | 4.46 | 9.81 | 32 µM | – | – | 35 µM | 21 µM | 4 µM | 44 µM | 10 µM
9 | COC(=O)[C@H](Cc1ccc(-c2ccco2)cc1)NC(=O)CCCCCCCC(=O)NO | 2.44 µM | 0.47 µM | 9.76 µM | 2.33 µM | 5.19 | 4.19 | 18 µM | – | – | – | – | – | – | –
10 | COC(=O)[C@H](Cc1ccc(Br)cc1)NC(=O)CCCCCCC(=O)NO | 3.19 µM | 4.98 µM | 22.9 µM | – | 0.64 | 13.5 | 22 µM | – | – | 25 µM | 15 µM | 3 µM | > 50 µM | > 50 µM
11 | COC(=O)[C@H](Cc1ccc(-c2ccc(-c3ccccc3)cc2)cc1)NC(=O)CCCCCCC(=O)NO | 0.13 µM | 0.78 µM | 0.96 µM | 0.69 µM | 0.17 | 1.39 | 0.8 µM | – | – | – | – | – | – | –
12 | COC(=O)[C@H](Cc1ccc(-c2cccs2)cc1)NC(=O)CCCCCCC(=O)NO | 0.57 µM | 0.58 µM | 5.07 µM | 9.99 µM | 0.98 | 0.51 | 4 µM | – | – | 6 µM | 3 µM | 0.4 µM | 8 µM | 1.8 µM
13 | COC(=O)[C@H](Cc1ccc(-c2ccoc2)cc1)NC(=O)CCCCCCC(=O)NO | 3.18 µM | 2.25 µM | 6.35 µM | 1.13 µM | 1.41 | 5.62 | 1.5 µM | – | – | – | – | – | – | –
14 | COC(=O)[C@H](Cc1ccc(-c2ccsc2)cc1)NC(=O)CCCCCCCC(=O)NO | 3.01 µM | 0.81 µM | 19.2 µM | 1.77 µM | 3.72 | 10.8 | 17 µM | – | – | 37 µM | 10 µM | 2.8 µM | 32 µM | 10 µM
15 | COC(=O)[C@H](Cc1ccc(-c2ccccc2)cc1)NC(=O)CCCCCCCC(=O)NO | 1.68 µM | 6.1 µM | 9.54 µM | 2.33 µM | 0.28 | 4.09 | 21 µM | – | – | 33 µM | 7 µM | 2.7 µM | 42 µM | 9.9 µM
16 | COC(=O)[C@H](Cc1ccc(-c2ccco2)cc1)NC(=O)CCCCCCC(=O)NO | 7.53 µM | 6.76 µM | 2.61 µM | 4.49 µM | 1.11 | 0.58 | 1.5 µM | – | – | – | – | – | – | –
17 | CN(C)c1ccc(C(=O)NCCCCCCC(=O)NO)cc1 | 0.24 µM | 0.08 µM | 2.96 µM | 0.75 µM | 3 | 3.95 | – | – | – | – | – | – | – | –
18 | COC(=O)[C@H](Cc1ccc(-c2ccsc2)cc1)NC(=O)CCCCCCC(=O)NO | 0.59 µM | 0.5 µM | 3.34 µM | 4.02 µM | 1.18 | 0.83 | 1.5 µM | – | – | – | – | – | – | –
